# ChEMBL document CHEMBL1148358, “DNA binding to guide the development of tetrahydroindeno[1,2-b]pyrido[4,3,2-de]quinoline derivatives as cytotoxic agents” (J Med Chem, 2004)
# Legend:
# Nucleic Acid [1] = experiment: Relative DNA binding affinity was determined as difference in melting temperature (delta Tm) with the polynucleotide Poly (dAT)2 complex and alone Poly (dAT)2; type: nucleic-acid assay
# Nucleic Acid [2] = experiment: Apparent binding constant with polynucleotide Poly (dAT)2 complex measured by fluorescence assay; type: nucleic-acid assay; details: in the assay text read “calf thymus DNA” for “polynucleotide Poly (dAT)2 complex”
# Procedure, shortened: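 Ethidium displacement by fluorescence: excitation 515 nm, emission read over 550-700 nm, [ethidium]/[DNA] molar ratio 12.6:10, drug 0.01-100 µM in BPE buffer pH 7.1. C50 for ethidium displacement taken from a fitted curve; Kapp = (1.26 µM/C50) × K_ethidium, with K_ethidium = 10⁷ M^-1.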
# PC-3 = experiment: Cytotoxicity towards human prostate cancer PC 3 cell line was determined; type: functional, cell-based
# Procedure, shortened: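 PC 3 cells kept in RPMI 1640 with 10% FCS were seeded at 3 × 10⁴ cells/well. After 3 days they were serum-starved for 24 h, then stimulated with 10 ng/mL EGF plus transferrin 50 ng/mL and selenium 50 pg/mL, with compounds added. Growth was read by MTT colorimetry after a further 72 h.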
# Nucleic Acid [3] = experiment: Apparent binding constant with calf thymus DNA measured by fluorescence assay
ΔTm (Nucleic Acid [1]) [°C],K app (Nucleic Acid [2]) [M⁻¹],K app (Nucleic Acid [3]) [M⁻¹],SMILES,IC50 (PC-3) [µM]
7,990000,,COc1cc2nc3c(c4c2c(c1OC)N(C(C)=O)CC4)Cc1cc(OCCN)ccc1-3,> 1
10,301000,,COc1cc2nc3c(c4c2c(c1OC)NCC4)Cc1cc(OCCCN2CCN(C)CC2)ccc1-3,0.0065
6,,293000,COc1cc2nc3c(c4c2c(c1OC)N(C(C)=O)CC4)Cc1cc(OCCCN)ccc1-3,> 1
14.8,5.14e+06,,COc1cc2nc3c(c4c2c(c1OC)NCC4)Cc1cc(OCCN)ccc1-3,> 1
15.8,6.13e+06,,COc1cc2nc3c(c4c2c(c1OC)NCC4)Cc1cc(OCCCN)ccc1-3,> 1
3.8,3.58e+06,,COc1cc2nc3c(c4c2c(c1OC)N(C(C)=O)CC4)Cc1cc(OCCCN2CCN(C)CC2)ccc1-3,> 1
19.6,503000,,COc1cc2nc3c(c4c2c(c1OC)N(C(=O)CN1CCN(C)CC1)CC4)Cc1cc(OCCN)ccc1-3,> 1
32.5,3.04e+06,,COc1cc2nc3c(c4c2c(c1OC)N(C(=O)CN1CCN(C)CC1)CC4)Cc1cc(OCCCN2CCN(C)CC2)ccc1-3,> 1
22.5,,2.78e+06,COc1cc2nc3c(c4c2c(c1OC)N(C(=O)CN1CCN(C)CC1)CC4)Cc1cc(OCCCN)ccc1-3,> 1

# The next lines start with the compound.
SMILES,ΔTm (Nucleic Acid [1]) [°C],K app (Nucleic Acid [2]) [M⁻¹],K app (Nucleic Acid [3]) [M⁻¹],IC50 (PC-3) [µM]
COc1cc2nc3c(c4c2c(c1OC)NCC4)Cc1cc(O)ccc1-3,4,,672000,> 1
COc1ccc2c(c1)Cc1c-2nc2cc(OC)c(OC)c3c2c1CCN3,0,1700,,> 1
COc1ccc2c(c1)Cc1c-2nc2cc(OC)c(OC)c3c2c1CCN3C(C)=O,,,,> 1
COc1cc2nc3c(c4c2c(c1OC)N(C(C)=O)CC4)Cc1ccccc1-3,,,,> 1
COc1cc2nc3c(c4c2c(c1OC)NCC4)Cc1ccccc1-3,0,3100,,> 1
COc1cc2nc3c(c4c2c(c1OC)N(C(C)=O)CC4)Cc1cc(O)ccc1-3,3.1,677000,,> 1
COc1cc2nc3c(c4c2c(c1OC)NCC4)CCc1cc(O)ccc1-3,1.1,1600,,> 1
